Sampled rows, rich in hits. Any-hit rate of the full collection: about 1.6%.
SENP1 FRET inh: human SENP1 catalytic domain inhibitors, primary screen, biochemical, FRET, uHTS | recombinant SENP1 catalytic domain, CyPet-SUMO1-YPet FRET cleavage | inhibition, % at 10 µM | 0.21% of 360,000 active;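 active = inhibition at least 30% at 10 µM, raw YFP signal under a set limit, fluorescence ratio 0.5 to 1.5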
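Test system: recombinant human SENP1 catalytic domain, His6-tagged / Medium: pH 8 Tris buffer with EDTA, NaCl, BME, BSA, NP40, catalase / Also added: SUMO1 FRET substrate flanked by Cypet and Ypet, 25 nM / Times: 50 min reaction at room temperature / Signal: FRET, CFP and YFP emission / Control set: no-enzyme low control and enzyme-plus-DMSO high control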
HNF4A DNA FP: change in binding of human HNF4A to DNA, primary screen, biochemical, fluorescence polarization, FITC-DNA. Hepatocyte nuclear factor 4-alpha (Homo sapiens), P41235. 1 h. activity change, % at 10 µM. 0.3% of 360,000 active; in the data active = activity change above about 30%, passing the limit was not always enough
Target sequence (P41235 whole entry, looked up): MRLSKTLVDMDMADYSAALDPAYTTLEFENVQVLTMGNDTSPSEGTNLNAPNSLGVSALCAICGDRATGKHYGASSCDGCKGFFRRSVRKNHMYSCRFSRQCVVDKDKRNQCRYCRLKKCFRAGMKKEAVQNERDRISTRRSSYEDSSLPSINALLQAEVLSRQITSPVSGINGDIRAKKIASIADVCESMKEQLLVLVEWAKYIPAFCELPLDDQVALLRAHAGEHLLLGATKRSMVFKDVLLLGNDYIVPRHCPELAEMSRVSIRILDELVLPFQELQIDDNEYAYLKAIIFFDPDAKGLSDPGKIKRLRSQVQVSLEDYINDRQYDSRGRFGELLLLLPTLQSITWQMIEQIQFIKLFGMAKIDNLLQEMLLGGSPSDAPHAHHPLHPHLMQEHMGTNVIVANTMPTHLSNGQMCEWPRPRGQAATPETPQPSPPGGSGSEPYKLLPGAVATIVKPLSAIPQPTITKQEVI
TPT1 inh: Candida albicans TPT1 enzyme inhibitors, primary screen, biochemical, fluorescence polarization | tRNA 2'-phosphotransferase TPT1 (Candida albicans SC5314) | recombinant caTPT1, FP RNA substrate dephosphorylation | inhibition, % at 5 µM | 0.81% of 300,000 active;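 active = inhibition above the mean of all tested compounds plus 3 SD, set per screening campaign, cut at about 24% in these data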
Rpn11 block: Rpn11 (PSMD14) deubiquitinase inhibitors, primary screen, biochemical, fluorescence polarization, uHTS | 26S proteasome non-ATPase regulatory subunit 14 (Homo sapiens), O00487 | 0.59% of 360,000 active | human 26S proteasome, Ub4-pepOG fluorescence polarization; 20S core pre-blocked with epoxomicin | inhibition, % at 20 µM;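 active = inhibition at 20 µM, scaled to each plate's controls, above about 33%, limit read from the data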
CSN inh: inhibitors of CSN-mediated cullin deneddylation, primary screen, biochemical, fluorescence polarization, uHTS; COP9 signalosome complex subunit 5 (Homo sapiens), Q92905; Purified CSN, SCF-Nedd8-OG deneddylation; inhibition, % at 12.5 µM; 0.38% of 360,000 active; AID 651999, 2013;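 active = pattern-corrected inhibition above about 35%, with an unprinted fluorescence ratio check between 0.5 and 1.5, limit read from the data, passing the limit was not always enough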
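test system = HEK293T-derived human Csn5 enzyme | amount = 0.24 nM Csn5 enzyme, final concentration | medium = Tris/NaCl/DTT buffer, pH 7.5 | schedule = 90 min reaction at room temperature | signal = FP | evaluation = inhibition of Csn5 cleavage, % | compound dosing = single dose of 12.5 µM compound with 0.25% DMSO | probe or stimulus = 10 nM SCFSkp2-Nedd8OG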
TPT1 inh confirm: Candida albicans TPT1 inhibitors, confirmation, biochemical, fluorescence polarization, triplicate; recombinant caTPT1, RNase T1 coupled; shares compounds with TPT1 inh; 74% of 2,400 active; inhibition, % at 5 µM;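 active = inhibition above the primary screen limit, the mean inhibition of all tested compounds plus 3 SD, cut at about 25% in these data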
RNase T1 inh: RNase T1 inhibitors, counter-screen for TPT1 inhibitor project, biochemical, fluorescence polarization; shares compounds with TPT1 inh; RNase T1 cleavage, 1536-well; inhibition, % at 5 µM; 83% of 2,400 active;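 active = inhibition above the solvent-only control well mean plus 3 SD, limit set per screening run, cut at about 23% in these data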;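 note: inhibitors block cleavage so intact labeled substrate keeps polarization high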
Target sequence (P00651 whole entry, looked up): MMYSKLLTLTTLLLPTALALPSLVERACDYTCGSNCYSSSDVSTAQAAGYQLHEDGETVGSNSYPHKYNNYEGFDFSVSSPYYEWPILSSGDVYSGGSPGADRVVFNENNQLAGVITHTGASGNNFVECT
Hits are given with their value; – = inactive; · = no result shown; + = active, no number.

SMILES	SENP1 FRET inh	HNF4A DNA FP	TPT1 inh	Rpn11 block	CSN inh	TPT1 inh confirm	RNase T1 inh
O=C1/C(=C/c2cccnc2)Sc2ccccc21	–	–	–	–	–	·	·
O=C(Nc1ccccc1C(F)(F)F)c1ccc2nccnc2c1	–	–	39.0	–	–	–	–
O=c1oc2ccccc2nc1/C=C(O)/C=C\c1ccccc1	–	–	26.9	–	–	–	27.6
CCOC(=O)/C(N=Nc1c(C)n(C)n(-c2ccccc2)c1=O)=C(/O)c1ccccc1	–	–	–	–	–	·	·
COCCn1c(SCC(=O)NC2CCCCC2)nnc1-c1ccncc1	–	–	–	–	–	·	·
C/C(=N\Nc1nc(-c2ccccc2O)nc2ccccc12)c1ccccc1	–	–	–	–	–	·	·
Cc1cccc(CN2C(=O)c3ccccc3S(=O)(=O)c3ccc(C(=O)NCCCN4CCCC4)cc32)c1	–	–	–	–	–	·	·
O=C1/C(=C\c2cc([N+](=O)[O-])ccc2O)SC(=S)N1Cc1ccc(Cl)cc1	–	–	43.2	·	–	47.4	57.1
CCN(CC)c1ccc(C=C(c2nnnn2-c2ccccc2)c2nnnn2-c2ccccc2)cc1	–	–	69	·	–	94	104
COc1ccc(NS(=O)(=O)c2ccc(F)c(Cl)c2)cn1	–	–	–	–	–	·	·
O=C(/C=C/c1ccc(OCCCF)cc1)Nc1ccnc(-c2ccncc2)n1	–	–	–	–	–	·	·
COc1ccc(CN=Cc2[nH]c3ccc(Br)c(Cl)c3c2O)cc1	–	–	87.5	·	–	135.8	131.2
CCn1nc(C(=O)Nc2ccc(S(=O)(=O)Nc3nccs3)cc2)c2ccccc2c1=O	–	–	31	–	–	54	71
NC(=S)N/N=C/c1ccc(-c2ccc([N+](=O)[O-])cc2)o1	–	–	27	–	–	36	47
O=C(CC1CC1)Nc1ccc2c(c1)[C@H]1C[C@H](CC(=O)N3CCc4ccccc4C3)O[C@@H](CO)[C@H]1O2	–	–	·	–	–	·	·
N#C/C(=C\c1ccc(O)c(O)c1)C(=O)Nc1cccc2ncccc12	–	–	24.4	–	–	–	26.7
COc1cccc(C2C(C#N)=C(C)NC3=C2C(=O)CC(C)(C)C3)c1 (centres undefined)	–	–	–	–	–	·	·
CN(C)c1ccc(/C=C(\C#N)C(=O)Nc2nc3c(s2)CCN(Cc2ccccc2)C3)cc1	–	–	+	·	–	131.8	146.2
CCOc1cc2c(cc1/C=C/c1noc(C)c1[N+](=O)[O-])OC(C)C2 (centres undefined)	–	–	75.1	·	46.7	72.8	83.2
O=C(O)Cc1sc(N/N=C\c2ccncc2)nc1-c1ccccc1	–	–	51.6	·	–	43.0	50.6
O=C1NC(=S)SC1=C1CCCC1	–	–	28	–	–	–	25
CCCCN1C(=O)/C(=C/C=C2/CC(C)(C)CN2C)SC1=S	–	–	169	·	–	174	160
Nc1cccc2c1C(=O)N(C(=O)c1ccco1)C2=O	–	–	–	–	–	·	·
CC(Oc1ccc(F)cc1)C(=O)N(CCC1=CCCCC1)c1c(N)n(Cc2ccccc2)c(=O)[nH]c1=O (centres undefined)	–	–	–	–	–	·	·
COc1ccc(CN2C(=O)c3ccc(C(=O)O)cc3C2=O)cc1	–	–	–	–	–	·	·
SMILES	SENP1 FRET inh	HNF4A DNA FP	TPT1 inh	Rpn11 block	CSN inh	TPT1 inh confirm	RNase T1 inh
CC(C)CC1C(C#N)=C(N)SC(N)=C1C#N	–	–	70.4	·	–	86.6	94.5
O=C(/C=C/c1ccc2ccccc2n1)c1cc(Cl)ccc1O	–	–	44	·	–	46	59
COc1ccc2nc(-c3ccccc3)[nH]c(=O)c2c1	–	–	·	–	–	·	·
O=C(NC1CCCCC1)c1cc(C2CC2)nn1-c1ccccc1	–	–	·	–	–	·	·
COc1ccc(C2C(C(C)=O)=C(C)N=c3s/c(=C\c4cc(C)n(C)c4C)c(=O)n32)c(OC)c1 (centres undefined)	–	–	132	·	–	134	127
Cc1c(N=N/C(C(=O)Nc2ccccc2)=C(/O)c2ccccc2)c(=O)n(-c2ccccc2)n1C	–	–	54.8	–	–	53.7	66.7
COc1ccc(-c2nc(/C=C3\C(C)=Nc4ccccc43)c(O)o2)cc1	–	–	94.7	·	–	105.5	112.3
COc1ccc(C(=O)/C=C/c2cn(CC(O)CN3CCN(C)CC3)c3ccccc23)cc1OC (centres undefined)	–	47.7	50.1	·	55.3	60.9	71.7
CC(C)(C)c1cnnn1-c1ccc(/C=N/Nc2ccc([N+](=O)[O-])cc2)cc1	–	–	25.7	–	–	39.6	53.0
CCOc1cc(C=O)cc(Br)c1OCC(=O)NCCc1ccccc1	–	–	–	–	–	·	·
Cc1ccccc1Nc1n[nH]c(=S)s1	–	–	·	–	–	·	·
C/C(=N\NC(=O)c1c(C)nc2ccccn12)c1ccc(O)cc1O	–	–	35	–	–	38	41
c1ccc(-c2nc(-c3ccco3)n3ccccc23)cc1	–	–	27.5	–	–	25.1	30.3
O=C1/C(=C/c2ccccc2)Nc2ccccc21	–	–	62.8	·	–	63.6	69.7
CCN1C(=O)/C(=C/C=C2/SCCN2C)SC1=S	–	–	+	·	–	168	157
Cc1ccc(NC(=O)CN(C)C(=O)COc2cc(F)ccc2[N+](=O)[O-])cc1	–	–	–	–	–	·	·
O=C1c2ccccc2S(=O)(=O)c2cc(N3CCC(C(=O)N4CCCCC4)CC3)ccc21	·	·	58	·	·	78	88
CCOC(=O)c1c(-c2ccccc2)oc2ccc(OCC(O)CN(C)C)cc12 (centres undefined)	–	–	–	–	–	·	·
O=C(O)c1ccccc1N/N=C\c1ccnc2ccccc12	–	–	24	–	–	–	30
CCc1nnc(NS(=O)(=O)c2ccc(N/C=C(\C=O)c3nc4cc(Cl)ccc4o3)cc2)s1	–	–	80	–	–	–	–
COc1ccc(C(=O)c2sc3nc(C)cc(-c4cccs4)c3c2N)cc1OC	–	–	72.9	·	–	72.6	78.2
CN1C(=S)N(c2cccnc2)C(=O)/C1=C\c1ccc(C(C)(C)C)cc1	–	–	–	–	–	·	·
